Tested on: MS2 coat protein
Experiment: apparent Kd, MS2 coat protein; higher = weaker binding; RNA-MaP array; FMN 200 µM where present
Summary of the method: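 In 100 mM Tris-HCl pH 7.5, 80 mM KCl, 4 mM MgCl2, BSA, DTT, yeast tRNA and Tween-20, SNAP-549-labelled MS2 coat protein was titrated from 0.7 or 1.5 nM, doubling to 3 µM, over designs transcribed by stalled E. coli RNA polymerase on Illumina sequencing-chip clusters. This was done first without ligand, then with ligand held constant. After green signal was normalised to red-channel RNA signal and control-cluster median Fmax, the apparent Kd was taken as the median of filtered per-cluster binding-curve fits.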

[1] = designed as: ON switch for flavin mononucleotide, no ligand
[2] = ligand present: flavin mononucleotide, designed as: ON switch for flavin mononucleotide
[3] = designed as: OFF switch for flavin mononucleotide, no ligand
[4] = ligand present: flavin mononucleotide, designed as: OFF switch for flavin mononucleotide

Sequence | apparent Kd [1] | apparent Kd [2] | apparent Kd [3] | apparent Kd [4]
AAAAAAAAAAGGCAGGAUAUCCAAAAAAAAACAUGAGGAUCACCCAUGUAAAAAAAAAAAAAGUGGGAGAAGGGCCAAAAAAAAAA | 45.3 nM | 15.6 nM | – | –
AAAAAAAAGGGUGAGGAUAUAGAAAAAAAAACAUGAGGAUCACCCAUGUGAAAAAAAAAAAAAAGCUAGAAGGCACAAAAAAAAAA | 243 nM | 162 nM | – | –
AAAAAACAUGAGGAUCACCCAUGUAAAAAAAACACAGGAUAUCCCUUUUUUAAAAAAAAAGGAGAAGGGUGAAAAA | 41.6 nM | 32.9 nM | – | –
AAAAAACAUGAGGAUCACCCAUGUAAUAAAACGUCAGGAUAUUGAUUUUAUUAUUUAUUGCAAGAAGGGACAAAAA | 56.5 nM | 24 nM | – | –
AAAAAACAUGAGGAUCACCCAUGUCAAAAGACAUGAGGAUAUGUACAGACUUCGGUCUGUACAGAAGGCAUGUAAA | 321 nM | 30.8 nM | – | –
AAAAAACAUGAGGAUCACCCAUGUCAGGAUAUCGAAAAAAAAAAAAAAAAAAAAAAAACGAGAAGGGACAAAAA | – | – | 99.3 nM | 104 nM
AAAAAACAUGAGGAUCACCCAUGUGAGGAUAUCGAAAAGUCAAAGAAAAAGACGAAAACGAGAAGGCACAAAAA | – | – | 53.8 nM | 65.8 nM
AAAAAACAUGAGGAUCACCCAUGUGAGGAUAUCGGAAAAGGAAAAAAAAAAAAGAAGACGAGAAGGCACAAAGA | – | – | 48.4 nM | 60.4 nM
AAAAAACAUGAGGAUCACCCAUGUGAGGAUAUCUGUAUCCAAAAGGAAGUGUAGGAUCGGAGAAGGCACUAGGA | – | – | 53.9 nM | 83.2 nM
AAAAAGGCAGGAUAUACAUGAGGAUCACCCAUGUAAAGAAAGAAAGAGGUGAAAGAAAGUAGAAGGGCCAAAAA | – | – | 160 nM | 179 nM
AAAAAGGGAGGAUAUACAUGAGGAUCACCCAUGUAGCAGACGAAAAAGAGUCUGUAAUGUAGAAGGCCCAAAAA | – | – | 17.1 nM | 52.7 nM
AAAAAGUAAGGAUAUCGGCGGCGGCGGAGGCGGCGGCGGCUCGAGAAGGUACAUGAGGAUCACCCAUGUAAAAA | – | – | 29.2 nM | 15.3 nM
AAAAAGUCAGGAUAUGUGAAAAAAAAAAAAAAAAAAAAAAAACAGAAGGGACAUGAGGAUCACCCAUGUAAAAA | – | – | 54.1 nM | 62.3 nM
AAAAAGUGAGGAUAUACAUGAGGAUCACCCAUGUGAAAGUCGAAAAAAAAGACAAGAAGUAGAAGGCACAAAAA | – | – | 30.4 nM | 34.9 nM
AAAAAGUGAGGAUAUACAUGAGGAUCACCCAUGUUAAAAAAGGAAAAAAAAAAAAAAUGUAGAAGGCGCAAAAA | – | – | 45.3 nM | 44 nM
AAAAAUGGAGGAUAUACAUGAGGAUCACCCAUGUGUGGCCAUACUAUGUGCUCGUCAGGUAGAAGGCCAAAAAA | – | – | 28.7 nM | 46 nM
AAAACAGUGUAGGAUAUGGCUGGGCUGAAAAUGCUAGAAGGACACACAUGAGGAUCACCCAUGUGACUUCGUGC | – | – | 13.8 nM | 15.5 nM
AAAACAUGAGGAUCACCCAUGUAAAGAUCGGUUGAUGAAAGUGAGGAUAUACAAAAUUUUAUGGAGUAGAAGGCACUGGGUACA | 44.6 nM | 40.9 nM | – | –
AAAACAUGAGGAUCACCCAUGUAUAGAUCGAUUAUUAGGAGUGAGGAUAUGCAAGUUAUAAGGUAGCAGAAGGCACUGGGAAAA | 25.7 nM | 24.8 nM | – | –

Sequence | apparent Kd [1] | apparent Kd [2] | apparent Kd [3] | apparent Kd [4]
AAAACGUCAGGAUAUCCAAUAUAUGACAUGAGGAUCACCCAUGUUUCCACUCGUACCUCCGGAGAAGGGACUUUUU | – | – | 42.6 nM | 39.4 nM
AAAACGUGAGGAUAUACAUGAGGAUCACCCAUGUGAAACAGGAAAAACUGAAAGAAAAGUAGAAGGCACGAAAA | – | – | 33.4 nM | 50.1 nM
AAAACUCGAGGAUAUGCAAAAUGAUUGCGAAAGCAAUCAAAACAUGAGGAUCACCCAUGUAGAAGGCGAGAAAA | – | – | 23.7 nM | 15.4 nM
AAAACUGGAGGAUAUACAUGAGGAUCACCCAUGUGUGGAUGGGCUGUGUCGGCGUCAGGUAGAAGGCCACAAAA | – | – | 70 nM | 130 nM
AAAAGACAUGAGGAUCACCCAUGUGAAAACGUAGGAGGAUAUGUCUGGAAAACAUGCUGGACAGAAGGCCUGUGUC | 40.1 nM | 22.1 nM | – | –
AAAAGGCUAGGAUAUACCAGUGGGUGUAAGAACUCAAAGUUACAUGAGGAUCACCCAUGUAGAAGGAGUAAAAU | – | – | 17.1 nM | 40 nM
AAAAGGUUAGGAUAUGCCCGCCGGGUGGGAAGGCCGGGUGGGUAGAAGGGACAUGAGGAUCACCCAUGUAAAAA | – | – | 48.6 nM | 20 nM
AAAAGUCCUGAGGAUAUCGAAACUCCAUUAGGACGAGAAGGCGGGACAUGAGGAUCACCCAUGUGGGCGAGCUC | – | – | 232 nM | 475 nM
AAAAGUCGGCAAGGAUAUACAACGGAUUCCCUUGUAGAAGGUGCAGGACAUGAGGAUCACCCAUGUGAUCCGGGUAUAUUGAUG | – | – | 27.8 nM | 44.8 nM
AAAAUAAGUGUGAGGAUAUGCUGGUCCUUGGAUCAGCAGAAGGCACAUGAGGAUCACCCAUGUAAUAUAUUUAU | – | – | 84.7 nM | 295 nM
AAAAUCUAUUGAGGAUAUUCAUACACUACAUACGGAGAAGGCAAACAAUCAUGAGGACAUGAGGAUCACCCAUGUUGUGACCAU | 23.4 nM | 20 nM | – | –
AAAAUGUCAGGAUAUGCGAAGGCGUCUGACAGACGAGGAUUGCAGAAGGGACAUGAGGAUCACCCAUGUAAAAA | – | – | 50.6 nM | 126 nM
AAAAUGUGAGGAUAUUAGUUGUACGUCAAUAGACGUAUAAGUGAGAAGGCACAUGAGGAUCACCCAUGUUCCUG | – | – | 20.6 nM | 112 nM
AAAAUUGGCAGAUAAAAGGUCACACAGGAUAUACUCCCAACAUGAGGAUCACCCAUGUACUGGCGGUAGAAGGGUGGGAUCCUC | 50.7 nM | 13.5 nM | – | –
AAACAUGUCCGAGGAUAUCUGGAAACAAUUCCAAGAGAAGGCGGACAUGAGGAUCACCCAUGUCUCUCCUCAUCAAAUCCAAGU | – | – | 11.2 nM | 67.1 nM
AAACAUGUCCGAGGAUAUCUGGAAACAUUUUCAAGAGAAGGCGGACAUGAGGAUCACCCAUGUCUCACCUCAUCAAAUCCAAGU | – | – | 8.24 nM | 30.2 nM
AAACGCCAACAUGAGGAUCACCCAUGUUCUAGUUUAGGGUCGCAGGAUAUGACUUCGAAGCUUAGUCAGAAGGGUGAAUCCACA | 14.5 nM | 10.5 nM | – | –
AAAGAAAACAUAGGAUAUGUAACAUGAGGAUCACCCAUGUAUACCUCGUAAGAGAUGAUGGAUGGACAGAAGGAUGAUCUCAGG | 140 nM | 214 nM | – | –
AAAGACAGAGGAUAUACAUGAGGAUCACCCAUGUGGCGAAAAAAAAUCCAUUUGGCAUGUAGAAGGCUGUAUGA | – | – | 144 nM | 128 nM

Sequence | apparent Kd [1] | apparent Kd [2] | apparent Kd [3] | apparent Kd [4]
AAAGAGCGAGGAUAUACAUGAGGAUCACCCAUGUAAAGAUGCAUGGUCUGAACGUCUGGUAGAAGGCGUAUGAA | – | – | 135 nM | 120 nM
AAAGUGUGAAGCAGGGUGCUACAUGAGGAUCACCCAUGUCGGAGAAGGGCGCCGUUUCGCAUGGUGUAGGAUAUCUGGCGUGCA | – | – | 116 nM | 132 nM
AAAUAAAGCAGUGUAUUAAGAUCACAUGAGGAUCACCCAUGUAGAAGGCUCGAGCAAAAUGCUCGAGAGGAUAUGCAACACUGC | – | – | 5.12 nM | 35 nM
AAAUACCGGUGAGGAUAUUUUUAAUAGAACUUUAUGAUAUACAUGAGGAUCACCCAUGUUACUUUAAAGAAGGCAUCGGAUAAA | – | – | 17.5 nM | 15.8 nM
AAAUAGAAUGAGGAUAUCGUACUGGAUAUAGUGCGAGAAGGCAUUACAUGAGGAUCACCCAUGUUUUGUUGGGA | – | – | 25.6 nM | 76.6 nM
AAAUAGUUAGGAUAUACAUGAGGAUCACCCAUGUGGACUGAUGGCGAUUGAUUUAGUGGUAGAAGGGACUCAAA | – | – | 40.3 nM | 58.4 nM
AAAUCAGUAGGAUAUACGAUUUUAUGCUAGAUAGAGGAGCCACAUGAGGAUCACCCAUGUAGAAGGACUAGAUA | – | – | 17.1 nM | 19.9 nM
AAAUCGGCGGAGAAGGGACCUUUACCCUAUCGGUCAGGAUAUCCGCUACAUGAGGAUCACCCAUGUGCCGGGUGUCCGCGUGUG | – | – | 22.2 nM | 12.2 nM
AAAUCGUCAGGAUAUGCUAGUAAAUGUUACAUUUCUUCAUAGCAGAAGGGACAUGAGGAUCACCCAUGUAAGUC | – | – | 33.7 nM | 45.6 nM
AAAUUUAACGAAGGAUAUACUAACAUGAGGAUCACCCAUGUGUGUUUCGUGUUACUGAAAUUCGGGUAGAAGGUCGUAUACAUA | – | – | 80.4 nM | 33.7 nM
AACAAACAUGAGGAUCACCCAUGUGAGGAUAUCGGAUGUACAGCGCAAUUAGAAUUAACGAGAAGGCACACUUA | – | – | 30.6 nM | 29.1 nM
AACAAUCUAUCUGAGGAUAUCAUGAAAUAAACAUGAGGAUCACCCAUGUGCAGGAAAUCUGCAUAUGAGAAGGCAGAUAGAUUGA | 1340 nM | 56.1 nM | – | –
AACAGUACAGGAUAUACAUGAGGAUCACCCAUGUGACAAUUAAGUGGCGUACCACAGAGUAGAAGGGUACUGGA | – | – | 35 nM | 151 nM
AACAGUACAGGAUAUACAUGAGGAUCACCCAUGUGAGAAUUAAGUGGCAUACCACAAAGUAGAAGGGUACUGGA | – | – | 29.7 nM | 202 nM
AACAGUAGAGGAUAUACAUGAGGAUCACCCAUGUGAGAUUUAAGUGGCGUACCACAAAGUAGAAGGCUACUGGA | – | – | 36.2 nM | 161 nM
AACAUACAUGAGGAUCACCCAUGUUCCGGCAGGCUAGGAUAUCAAUCGAAAGUGUUAUAAUGAGAAGGAGCAUAAA | 49 nM | 29.4 nM | – | –
AACAUGAGGAUCACCCAUGUCCCACCAGAAGGCUGGCGGCCACAGGAACGGCUGUGGCAAAUAACAGAGGAUAUGGUGAAUGCA | 80.8 nM | 16.1 nM | – | –
AACAUGCUUGGGUAACCUGGCACAUGAGGAUCACCCAUGUGACAGGAUAUCGACGUAGAUGGCGACGAGAAGGGUCCGAUGGGU | – | – | 7.13 nM | 10.8 nM

From the EternaBench riboswitch data
